# Test results reported in the M2OR odorant receptor database.
# Key:
# Settings in all cases: stereoisomer not certain
# A0A140T8K4 = test system: T1, A0A140T8K4
# T1 sequence (whole entry): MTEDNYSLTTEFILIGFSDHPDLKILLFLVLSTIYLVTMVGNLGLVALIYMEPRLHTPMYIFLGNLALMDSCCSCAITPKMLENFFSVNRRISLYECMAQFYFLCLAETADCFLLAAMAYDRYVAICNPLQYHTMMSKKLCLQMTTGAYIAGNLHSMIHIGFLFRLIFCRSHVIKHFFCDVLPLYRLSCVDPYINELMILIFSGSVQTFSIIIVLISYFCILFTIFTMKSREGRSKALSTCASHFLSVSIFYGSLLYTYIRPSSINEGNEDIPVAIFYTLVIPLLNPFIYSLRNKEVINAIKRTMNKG
# How it was run: (§1)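 Values were gathered from published papers (main text and supplementary material), with extra details requested from the original authors when needed, and checked for typos and inconsistencies. Each receptor–molecule pair is called responsive (active) if the original authors judged the measured signal statistically different from baseline, and non-responsive (inactive) otherwise. Assay methods varied by source, often transient mammalian cell-line luciferase assays. Recorded details include cell line, G-protein, co-transfected protein and tags.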
# A0A1L1SVG7 = test system: T2, A0A1L1SVG7
# T2 sequence (whole entry): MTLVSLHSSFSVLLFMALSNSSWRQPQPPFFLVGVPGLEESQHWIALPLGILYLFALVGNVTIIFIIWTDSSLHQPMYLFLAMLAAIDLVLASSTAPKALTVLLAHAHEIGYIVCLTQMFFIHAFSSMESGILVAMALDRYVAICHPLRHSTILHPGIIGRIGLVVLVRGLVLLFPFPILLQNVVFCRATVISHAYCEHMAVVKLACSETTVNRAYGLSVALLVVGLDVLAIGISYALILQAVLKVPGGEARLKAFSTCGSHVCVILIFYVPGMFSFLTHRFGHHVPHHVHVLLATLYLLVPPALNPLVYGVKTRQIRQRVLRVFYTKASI
# How it was run: as §1
# A0A140T8K0 = test system: T3, A0A140T8K0
# T3 sequence (whole entry): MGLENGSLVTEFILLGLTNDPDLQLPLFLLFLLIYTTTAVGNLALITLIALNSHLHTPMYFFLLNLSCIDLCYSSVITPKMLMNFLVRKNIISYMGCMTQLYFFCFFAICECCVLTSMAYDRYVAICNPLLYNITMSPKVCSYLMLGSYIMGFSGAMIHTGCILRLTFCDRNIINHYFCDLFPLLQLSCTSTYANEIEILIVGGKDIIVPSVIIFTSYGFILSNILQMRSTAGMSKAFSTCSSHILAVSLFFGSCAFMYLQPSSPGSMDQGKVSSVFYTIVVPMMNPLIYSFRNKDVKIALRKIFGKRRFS
# How it was run: as §1
# O10H2 = test system: O10H2
# Chain of O10H2 (as listed by the source): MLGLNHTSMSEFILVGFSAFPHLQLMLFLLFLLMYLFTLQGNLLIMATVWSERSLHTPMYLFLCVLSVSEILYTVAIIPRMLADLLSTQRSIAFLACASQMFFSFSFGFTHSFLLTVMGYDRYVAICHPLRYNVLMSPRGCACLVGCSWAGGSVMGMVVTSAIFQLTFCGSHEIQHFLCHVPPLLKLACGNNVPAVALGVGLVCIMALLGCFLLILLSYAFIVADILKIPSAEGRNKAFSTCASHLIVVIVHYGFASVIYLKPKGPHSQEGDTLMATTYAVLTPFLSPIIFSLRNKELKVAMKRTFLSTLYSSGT
# How it was run: as §1
# O10A2 H43R H207R K258T = test system: O10A2 H43R H207R K258T
# How it was run: as §1
# O10A3 C8G = test system: O10A3 C8G
# Chain of O10A3 C8G (as listed by the source): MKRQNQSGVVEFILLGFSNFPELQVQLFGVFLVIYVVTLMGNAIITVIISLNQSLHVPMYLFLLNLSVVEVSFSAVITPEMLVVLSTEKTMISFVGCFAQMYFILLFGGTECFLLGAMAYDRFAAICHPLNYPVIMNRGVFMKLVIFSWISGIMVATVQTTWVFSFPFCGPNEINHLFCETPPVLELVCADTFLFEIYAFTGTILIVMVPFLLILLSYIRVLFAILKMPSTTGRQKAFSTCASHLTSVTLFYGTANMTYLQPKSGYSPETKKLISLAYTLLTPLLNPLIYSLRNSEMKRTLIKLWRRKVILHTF
# How it was run: as §1
# O10A6 = test system: O10A6
# Chain of O10A6 (as listed by the source): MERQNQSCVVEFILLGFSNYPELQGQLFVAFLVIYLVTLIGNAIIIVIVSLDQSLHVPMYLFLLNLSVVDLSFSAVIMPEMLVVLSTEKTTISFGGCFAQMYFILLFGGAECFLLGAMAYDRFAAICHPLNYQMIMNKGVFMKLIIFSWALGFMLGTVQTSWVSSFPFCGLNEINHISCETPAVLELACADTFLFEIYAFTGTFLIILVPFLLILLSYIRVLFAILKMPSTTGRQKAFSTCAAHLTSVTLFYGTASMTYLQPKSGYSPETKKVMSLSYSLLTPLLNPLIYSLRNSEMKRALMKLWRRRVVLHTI
# How it was run: as §1
# O10AD G65C = test system: O10AD G65C
# Chain of O10AD G65C (as listed by the source, stated change not applied): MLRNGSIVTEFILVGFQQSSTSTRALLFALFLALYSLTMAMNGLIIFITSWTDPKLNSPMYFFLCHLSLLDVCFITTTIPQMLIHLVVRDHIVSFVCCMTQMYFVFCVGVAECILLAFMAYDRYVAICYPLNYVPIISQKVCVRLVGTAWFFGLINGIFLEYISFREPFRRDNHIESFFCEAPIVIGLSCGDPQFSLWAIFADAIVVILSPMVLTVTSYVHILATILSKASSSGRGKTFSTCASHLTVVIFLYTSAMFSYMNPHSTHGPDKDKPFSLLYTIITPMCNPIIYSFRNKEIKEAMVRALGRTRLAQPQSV
# How it was run: as §1
# O10D3 V134A R197K = test system: O10D3 V134A R197K
# How it was run: as §1
# O10G4 L24P V195E = test system: O10G4 L24P V195E
# How it was run: as §1
# O10G7 A18V P19Q G20A = test system: O10G7 A18V P19Q G20A
# How it was run: as §1
# O10G7 I28V = test system: O10G7 I28V
# Chain of O10G7 I28V (as listed by the source, stated change not applied): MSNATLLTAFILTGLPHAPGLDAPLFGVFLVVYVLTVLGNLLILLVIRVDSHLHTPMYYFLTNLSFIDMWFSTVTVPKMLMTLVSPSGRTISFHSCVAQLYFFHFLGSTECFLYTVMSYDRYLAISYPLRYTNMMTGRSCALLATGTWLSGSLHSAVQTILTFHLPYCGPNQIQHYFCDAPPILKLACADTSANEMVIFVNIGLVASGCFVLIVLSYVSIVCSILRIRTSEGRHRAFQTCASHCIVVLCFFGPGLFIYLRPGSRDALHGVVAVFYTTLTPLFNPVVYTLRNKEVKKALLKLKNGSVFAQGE
# How it was run: as §1
# O10H3 R54H = test system: O10H3 R54H
# Chain of O10H3 R54H (as listed by the source, stated change not applied): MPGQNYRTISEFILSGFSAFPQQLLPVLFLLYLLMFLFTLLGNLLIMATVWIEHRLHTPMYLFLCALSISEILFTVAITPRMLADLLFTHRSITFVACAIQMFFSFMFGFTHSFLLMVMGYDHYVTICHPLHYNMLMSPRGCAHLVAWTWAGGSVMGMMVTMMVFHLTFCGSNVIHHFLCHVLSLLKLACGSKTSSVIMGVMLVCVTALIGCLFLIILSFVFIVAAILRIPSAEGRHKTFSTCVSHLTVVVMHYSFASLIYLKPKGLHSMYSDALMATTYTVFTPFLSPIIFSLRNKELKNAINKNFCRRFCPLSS
# How it was run: as §1
# O10H4 I50V = test system: O10H4 I50V
# Chain of O10H4 I50V (as listed by the source, stated change not applied): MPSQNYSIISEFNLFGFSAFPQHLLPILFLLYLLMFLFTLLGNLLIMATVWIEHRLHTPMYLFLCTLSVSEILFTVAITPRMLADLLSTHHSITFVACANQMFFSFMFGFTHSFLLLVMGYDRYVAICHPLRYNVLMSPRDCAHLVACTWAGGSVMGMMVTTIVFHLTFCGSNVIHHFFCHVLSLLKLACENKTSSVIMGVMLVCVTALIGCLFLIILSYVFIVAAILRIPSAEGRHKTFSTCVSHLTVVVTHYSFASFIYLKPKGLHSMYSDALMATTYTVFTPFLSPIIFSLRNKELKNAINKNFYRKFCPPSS
# How it was run: as §1
# O10H5 S268Y = test system: O10H5 S268Y
# Chain of O10H5 S268Y (as listed by the source, stated change not applied): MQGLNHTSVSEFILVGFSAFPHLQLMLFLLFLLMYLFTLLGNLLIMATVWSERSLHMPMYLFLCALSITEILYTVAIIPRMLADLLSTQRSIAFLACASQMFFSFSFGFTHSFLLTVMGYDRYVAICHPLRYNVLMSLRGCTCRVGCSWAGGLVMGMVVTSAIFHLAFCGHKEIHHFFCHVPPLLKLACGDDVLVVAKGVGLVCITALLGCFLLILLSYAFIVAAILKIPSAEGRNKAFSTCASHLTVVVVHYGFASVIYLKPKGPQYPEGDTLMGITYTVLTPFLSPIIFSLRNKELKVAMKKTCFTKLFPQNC
# How it was run: as §1
# O10J1 M62I I103M = test system: O10J1 M62I I103M
# How it was run: as §1
# O10J1 M62I = test system: O10J1 M62I
# Chain of O10J1 M62I (as listed by the source, stated change not applied): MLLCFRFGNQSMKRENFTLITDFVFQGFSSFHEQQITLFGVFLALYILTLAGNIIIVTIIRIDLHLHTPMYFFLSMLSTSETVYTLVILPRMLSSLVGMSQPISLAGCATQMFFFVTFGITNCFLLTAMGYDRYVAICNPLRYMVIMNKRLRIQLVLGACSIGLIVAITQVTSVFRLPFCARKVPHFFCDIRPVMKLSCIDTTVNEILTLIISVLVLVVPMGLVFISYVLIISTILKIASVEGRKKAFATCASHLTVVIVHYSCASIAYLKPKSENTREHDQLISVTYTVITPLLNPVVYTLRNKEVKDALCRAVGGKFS
# How it was run: as §1
# O10J3 Q235R E319G = test system: O10J3 Q235R E319G
# How it was run: as §1
# O10P1 R195K = test system: O10P1 R195K
# Chain of O10P1 R195K (as listed by the source, stated change not applied): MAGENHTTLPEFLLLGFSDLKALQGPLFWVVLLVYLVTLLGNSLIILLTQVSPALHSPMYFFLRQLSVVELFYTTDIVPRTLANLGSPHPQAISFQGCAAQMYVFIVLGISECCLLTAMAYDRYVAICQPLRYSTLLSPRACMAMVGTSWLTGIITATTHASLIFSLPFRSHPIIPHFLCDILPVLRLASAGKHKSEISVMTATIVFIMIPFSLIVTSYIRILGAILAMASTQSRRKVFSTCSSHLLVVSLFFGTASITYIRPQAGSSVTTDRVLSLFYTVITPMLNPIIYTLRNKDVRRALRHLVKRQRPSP
# How it was run: as §1
# O10Q1 E12D = test system: O10Q1 E12D
# Chain of O10Q1 E12D (as listed by the source, stated change not applied): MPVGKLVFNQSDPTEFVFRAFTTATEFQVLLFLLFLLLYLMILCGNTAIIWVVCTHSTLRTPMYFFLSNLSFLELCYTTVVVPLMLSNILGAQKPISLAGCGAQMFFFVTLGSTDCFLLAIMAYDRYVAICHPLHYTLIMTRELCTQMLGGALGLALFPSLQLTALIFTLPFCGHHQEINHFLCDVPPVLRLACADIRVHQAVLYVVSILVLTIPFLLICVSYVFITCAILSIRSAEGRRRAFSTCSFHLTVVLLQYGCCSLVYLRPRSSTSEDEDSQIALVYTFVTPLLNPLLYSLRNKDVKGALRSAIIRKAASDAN
# How it was run: as §1
smiles,measurement,setting,value
C=CCc1ccccc1,odorant receptor agonist call,A0A140T8K4,inactive
same,odorant receptor agonist call,A0A1L1SVG7,inactive
CCCCC(Br)C(=O)O (stereo not given),odorant receptor agonist call,A0A140T8K0,inactive
COc1ccc(C=O)cc1,odorant receptor agonist call,A0A140T8K0,inactive
O=Cc1ccc2c(c1)OCO2,odorant receptor agonist call,A0A140T8K0,inactive
O=c1cc(O)c2ccccc2o1,odorant receptor agonist call,A0A140T8K0,inactive
same,odorant receptor agonist call,A0A140T8K4,inactive
same,odorant receptor agonist call,A0A1L1SVG7,inactive
O=CC=Cc1ccccc1,odorant receptor agonist call,A0A140T8K0,inactive
same,odorant receptor agonist call,O10H2,active
Oc1ccccc1Br,odorant receptor agonist call,A0A140T8K0,inactive
CC(C=O)Cc1ccc2c(c1)OCO2 (stereo not given),odorant receptor agonist call,A0A140T8K0,inactive
C=CCOC(=O)Cc1ccccc1,odorant receptor agonist call,A0A140T8K0,inactive
same,odorant receptor agonist call,A0A140T8K4,inactive
same,odorant receptor agonist call,A0A1L1SVG7,inactive
same,odorant receptor agonist call,O10A2 H43R H207R K258T,inactive
same,odorant receptor agonist call,O10A3 C8G,inactive
same,odorant receptor agonist call,O10A6,inactive
same,odorant receptor agonist call,O10AD G65C,inactive
same,odorant receptor agonist call,O10D3 V134A R197K,inactive
same,odorant receptor agonist call,O10G4 L24P V195E,inactive
same,odorant receptor agonist call,O10G7 A18V P19Q G20A,inactive
same,odorant receptor agonist call,O10G7 I28V,inactive
same,odorant receptor agonist call,O10H2,inactive
same,odorant receptor agonist call,O10H3 R54H,inactive
same,odorant receptor agonist call,O10H4 I50V,inactive
same,odorant receptor agonist call,O10H5 S268Y,inactive
same,odorant receptor agonist call,O10J1 M62I I103M,inactive
same,odorant receptor agonist call,O10J1 M62I,inactive
same,odorant receptor agonist call,O10J3 Q235R E319G,inactive
same,odorant receptor agonist call,O10P1 R195K,inactive
same,odorant receptor agonist call,O10Q1 E12D,inactive
CSSC,odorant receptor agonist call,A0A140T8K0,inactive
OCc1ccc2c(c1)OCO2,odorant receptor agonist call,A0A140T8K0,inactive
CCC1CCC(=O)O1 (stereo not given),odorant receptor agonist call,A0A140T8K4,inactive
same,odorant receptor agonist call,A0A1L1SVG7,inactive
O=Cc1ccccc1,odorant receptor agonist call,A0A140T8K0,inactive
Cc1ccc(OC(=O)Cc2ccccc2)cc1,odorant receptor agonist call,A0A140T8K0,inactive
C=C(C)C1CC=C(C=O)CC1 (stereo not given),odorant receptor agonist call,A0A140T8K0,inactive
CCCCCCC(Br)C(=O)O (stereo not given),odorant receptor agonist call,A0A140T8K0,inactive
